Consider 10 molecules from ChEMBL document CHEMBL1140750, “Dynamic combinatorial mass spectrometry leads to metallo-beta-lactamase inhibitors” (J Med Chem, 2008).

Experiment [1] can be described thus: Inhibition of Bacillus cereus metallo-beta-lactamase BcII by dynamic combinatorial mass spectrometry. The procedure, abridged: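 BcII enzyme was preincubated with inhibitor at room temperature in 20 mM HEPES pH 7.0 with 20 µg/mL BSA; inhibitors came from 10 mM DMSO stocks. Imipenem substrate was then added at 20–200 µM, with at least two inhibitor concentrations plus a no-inhibitor control. Hydrolysis was followed by absorbance at 300 or 482 nm at 30 °C. Ki was derived from initial rates by Hanes linearization.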

Experiment [2] in a line: Inhibition of metallo-beta-lactamase IMP1.

pIC50, pKi: −log10 of the molar value.

For `O=C(NC(CS)C(=O)O)c1ccccc1` (single isomer, unassigned; 9b), in experiment [1], the negative-log Ki (pKi) was 6.13.
On the same count and under the same terms, the result for `CC(C)(C)c1ccc(C(=O)N[C@H](CS)C(=O)O)cc1` reads 5.08.
In experiment [2], `O=C(O)CCS` [MERCAPTOPROPIONIC ACID] had a pIC50 of 3.77.
In the case of `O=C(CCc1ccccc1)NC(CS)C(=O)O` (single isomer, unassigned; 9f), the pKi in experiment [1] is 4.14.
Still for that read-out and setting: the figure for `O=C(NC(CS)C(=O)O)c1ccccc1` (single isomer, unassigned; 9a) is 4.55; for `O=C(O)C(S)C(S)C(=O)O` (stereo not given) it is 3.90.
Same read-out and setting: the result for `O=C(Cc1ccccc1)NC(CS)C(=O)O` (single isomer, unassigned; 9d) reads 4.28; that for `O=C(Cc1ccccc1)NC(CS)C(=O)O` (single isomer, unassigned; 9c), 3.81.
On the same count and under the same terms, the figure for `O=C(CCc1ccccc1)NC(CS)C(=O)O` (single isomer, unassigned; 9e) is 4.36; for `CC(=O)Nc1ccc(C(=O)N[C@H](CS)C(=O)O)cc1` it is 4.87.
